The EternaBench riboswitch data

Test system: MS2 coat protein
Assay: apparent Kd, MS2 coat protein; higher = weaker binding; RNA-MaP array; FMN 200 µM where present
Method in brief: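 Binding was read on Illumina sequencing-chip clusters where stalled E. coli RNA polymerase had transcribed each design. A titration of SNAP-549-labelled MS2 coat protein began at 0.7 or 1.5 nM and doubled to 3 µM, once without ligand and once with constant ligand, in 100 mM Tris-HCl pH 7.5, 80 mM KCl, 4 mM MgCl2, BSA, DTT, yeast tRNA and Tween-20. The apparent Kd is the median of filtered per-cluster binding-curve fits, based on green signal normalised to red-channel RNA signal and control-cluster median Fmax.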

[1] = designed as: OFF switch for flavin mononucleotide, no ligand
[2] = ligand present: flavin mononucleotide, designed as: OFF switch for flavin mononucleotide
[3] = designed as: ON switch for flavin mononucleotide, no ligand
[4] = ligand present: flavin mononucleotide, designed as: ON switch for flavin mononucleotide

Sequence: GUCAUUGACAAGAAGGCAAACAUGAGGAUCACCCAUGUUCUGCAUGUAUAUUGAGGAUAUUGCCAAUGCAUGAGGAUCACCCAG
- apparent Kd [1]: 11.7 nM
- apparent Kd [2]: 20.2 nM

Sequence: GUCCGUAGACAGAAGGUGACAUGAGGAUCACCCAUGUUAGUUGAGGUAUCAGCGAUCUGCGUGAUUGAGGAUAUGUCUACGGGC
- apparent Kd [1]: 7.9 nM
- apparent Kd [2]: 8.22 nM

Sequence: GUCCUUUCUGAGGAUAUUAUCUGGUUCGAUUGAUAAGAAGGCAGUACAUGAGGAUCACCCAUGUGGGUCGUCUG
- apparent Kd [1]: 31.6 nM
- apparent Kd [2]: 69.5 nM

Sequence: GUCCUUUCUGAGGAUAUUAUCUGGUUCGAUUGAUAAGAAGGCAGUACAUGAGGAUCACCCAUGUGGUUCGUUUG
- apparent Kd [1]: 115 nM
- apparent Kd [2]: 268 nM

Sequence: GUCGGAAACGACAAAAGUAGCAUAGGAGAAGGUUCAUUAAACAUGAGGAUCACCCAUGUAAUUGGAAAGGAUAUCCUAUGCUAC
- apparent Kd [3]: 5.04 nM
- apparent Kd [4]: 5.06 nM

Sequence: GUCGGAAACGACAAAAGUAUGGAUCCAGAAGGCAUGAAACAUGAGGAUCACCCAUGUCAAAGAUAUGAGGAUAUGGAUCCAUAC
- apparent Kd [3]: 4.64 nM
- apparent Kd [4]: 4.01 nM

Sequence: GUCGGAAACGACAAUGAUAGGACUGAGGAUAUACAUAAAUAAAUCCUUACAUGAGGAUCACCCAUGUAGAAGGCAGUCCUAUCU
- apparent Kd [1]: 47.2 nM
- apparent Kd [2]: 590 nM

Sequence: GUCGUGUUAGGAUAUGGCGGCGGCGGCGUUUGUUGUUGUUGUUAGAAGGAACAUGAGGAUCACCCAUGUAUGAC
- apparent Kd [1]: 43.4 nM
- apparent Kd [2]: 119 nM

Sequence: GUCUGAUUGUAGAAGGUACUUAAUACUCAUGUAACAUGAGGAUCACCCAUGUAUCAACAAUAUUGUAAGGAUAUACAUAUCUCA
- apparent Kd [3]: 478 nM
- apparent Kd [4]: 258 nM

Sequence: GUCUGGCUAGGAUAUACAUAGUCCACGAGUCGGUUGCCCUGACAUGAGGAUCACCCAUGUAGAAGGAGCGAGAA
- apparent Kd [1]: 19.4 nM
- apparent Kd [2]: 18.6 nM

Sequence: GUCUUACAUGAGGAUCACCCAUGUGAGGAUAUCCGCGGCGCCGGGUUUCCGGCGCCGCGGAGAAGGCGCGUGUU
- apparent Kd [1]: 19.2 nM
- apparent Kd [2]: 22.3 nM

Sequence: GUCUUGUCAGGAUAUCUUACAUAACAAUCGUAGUUACCAUUGGAGAAGGGACAUGAGGAUCACCCAUGUUAGCC
- apparent Kd [1]: 17.2 nM
- apparent Kd [2]: 19.1 nM

Sequence: GUCUUUUUACAGAAGGUGUUUUACAUGAGGAUCACCCAUGUUUAUAUGUUUAAAUUUGAUAUUUACAAGGAUAUGUACUAAUCU
- apparent Kd [3]: 25.3 nM
- apparent Kd [4]: 17.4 nM

Sequence: GUGACGAUGUAAGGAUAUGCUGAGGAUAACUCAGCAGAAGGUACAUGAGGAUCACCCAUGUAAAUAAUAAGAAAUAAACGUCAC
- apparent Kd [1]: 16.6 nM
- apparent Kd [2]: 24.1 nM

Sequence: GUGAUAUUGUAAGGAUAUACUCUGUGAUGAAGAGUAGAAGGUACUUACAUGAGGAUCACCCAUGUUUAACGAGAUACUAAUCGU
- apparent Kd [3]: 198 nM
- apparent Kd [4]: 76.9 nM

Sequence: GUGCACAUUCGAGGAUAUCGGAGAGGAAUCCUUCGAGAAGGCGAUUCAUGCUGUGUUAUUCUGGACAUGAGGAUCACCCAUGUG
- apparent Kd [3]: 192 nM
- apparent Kd [4]: 97.8 nM

Sequence: GUGCCUAACUAGAAGGCCCAAUGCAAAGCAUCGGGAGGAUAUGGGUUUAAUAAAUAAACAUGAGGAUCACCCAUGUGGCACAAA
- apparent Kd [4]: 10.4 nM

Sequence: GUGCCUUGGGAGAAGGCAGUAUGCAAAGCAUCCUGAGGAUAUUCAUACCGGAAACGGACAUGAGGAUCACCCAUGUGGCACAAA
- apparent Kd [3]: 864 nM
- apparent Kd [4]: 57 nM

Sequence: GUGCGGUAGGAGAAGGACGGCGGGUUCUUUUCAUACAUGAGGAUCACCCAUGUAGGAUAUCCUACCUCACGCGGCCUACUACAG
- apparent Kd [1]: 8.61 nM
- apparent Kd [2]: 13.5 nM

Sequence: GUGGAGGGUUGAGGAUAUUGAAUACAUAUGUUUAACAUGAGGAUCACCCAUGUGGGUUGCGGUAUCGAGAAGGUAAAUUGCUGG
- apparent Kd [3]: 97.2 nM
- apparent Kd [4]: 109 nM

Sequence: GUGGAGUACGUAGGAUAUGUAGGAUAUUCCUACAUGAGGAUCACCCAUGUAUGCAUGGAAGAAGGACAGAAGGACGUGCUCCAG
- apparent Kd [3]: 208 nM
- apparent Kd [4]: 13.5 nM

Sequence: GUGGCCUAGGCACAGGAUAUGUUGCUCGUAACAUGAGGAUCACCCAUGUGCCUAUGAGAUUUAAUGCAGAAGGGUGCACGCCACG
- apparent Kd [3]: 173 nM
- apparent Kd [4]: 17.1 nM

Sequence: GUGGCUCCCACAGGAUAUCCACAUGAGGAUCACCCAUGUCUAAUUAACAAAGGAGAAGGGUGGGACAACUCUGGUGACUGAGAG
- apparent Kd [3]: 28.9 nM
- apparent Kd [4]: 5.45 nM
